Measurements: ChEMBL document CHEMBL1144746, “Structural simplification of bioactive natural products with multicomponent synthesis. 2. antiproliferative and antitubulin activities of pyrano[3,2-c]pyridones and pyrano[3,2-c]quinolones” (2008)
Active and inactive are the calls of the source. The calls are words filed in the database; no cut-off is given here.

Assays:
Jurkat [1] = assay: Induction of apoptosis in human Jurkat cells at 5 uM by annexin V/propidium iodide assay; format: functional, cell-based
How it was run: (§1)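 Jurkat cells at 2 × 10^5 cells/mL exposed to compounds, with DMSO control. Exposure was 5 μM for 36 h, 1 μM for 12–60 h, or 48 h across a range of doses. Cells stained with Annexin-V-FITC/propidium iodide in HHB with CaCl2 for 20 min at 37 °C. Flow cytometry gives % Annexin-V-positive cells; four replicates, experiment repeated twice.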

HeLa = assay: Antiproliferative activity against human HeLa cells assessed as cell viability after 48 hrs by MTT assay; format: functional
How it was run: (§2)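 Cells plated at 2 × 10^4 cells/mL and allowed to adhere for 24 h, then exposed to compounds for 48 h. MTT reagent (5 mg/mL stock) added for 2 h, formazan dissolved in DMSO, OD read at 490 nm.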

MCF7 = assay: Antiproliferative activity against human MCF7 cells assessed as cell viability after 48 hrs by MTT assay; format: functional; details: MCF7, 48 h; how it was run: as §2
Jurkat [2] = assay: Cell cycle arrest in human Jurkat cells assessed as accumulation at G0/G1 phase at 1 uM after 24 hrs by flow cytometry; format: functional
How it was run: (§3)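 Cells stained with Vybrant DyeCycle Orange in HHB (1 μL dye per mL) for 30 min at 37 °C in the dark, then analysed by flow cytometry. % relative DNA content ± SD, two independent experiments each in triplicate.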

Jurkat [3] = assay: Cell cycle arrest in human Jurkat cells assessed as accumulation at S phase at 1 uM after 24 hrs by flow cytometry; format: functional; how it was run: as §3
Jurkat [4] = assay: Induction of apoptosis in human Jurkat cells assessed as oligonucleosomal DNA fragments at 1.5 uM after 36 hrs by DNA laddering assay; format: functional, cell-based
How it was run: (§4)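 About 1 × 10^6 Jurkat cells treated for 36 h. Cells lysed in Tris-HCl pH 8/EDTA/0.5% SDS/proteinase K at 55 °C for 60 min, then RNase at 55 °C for 60 min. Cleared lysate run on a 1.5% agarose gel with ethidium bromide at 80 V for about 1 h and viewed under UV.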

Bos taurus [5] = species on record: Bos taurus; assay: Inhibition of bovine tubulin polymerization at 25 uM
How it was run: (§5)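 Purified bovine tubulin incubated at 37 °C in buffer with 10% glycerol and 1 mM GTP, each agent in a separate run against a 0.05% DMSO control. Polymerization followed kinetically by fluorescence increase on a plate reader.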

Jurkat [6] = assay: Cell cycle arrest in human Jurkat cells assessed as accumulation at G2/M phase at 1 uM after 24 hrs by flow cytometry; format: functional; how it was run: as §3
Jurkat [7] = assay: Induction of apoptosis in human Jurkat cells assessed as morphological changes after 2 hrs by light microscopy; format: functional, cell-based
How it was run: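 Jurkat cells exposed to compound at 1 μM for 2 h, with 0.1% DMSO as control. Finger-like extensions and shriveling scored by light microscopy.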

Jurkat [8] = assay: Induction of apoptosis in human Jurkat cells at 100 nM by annexin V/propidium iodide assay
Jurkat [9] = assay: Induction of apoptosis in human Jurkat cells by annexin V/propidium iodide assay; format: functional, cell-based; details: TDE = time-dependent effect; how it was run: as §1
Bos taurus [10] = species on record: Bos taurus; assay: Induction of bovine tubulin polymerization at 3 uM relative to control; how it was run: as §5
Jurkat [11] = assay: Induction of apoptosis in human Jurkat cells assessed as oligonucleosomal DNA fragments at 0.4 uM after 36 hrs by DNA laddering assay; format: functional, cell-based; how it was run: as §4

Cc1cc2c(c(=O)n1C)C(c1ccc(Cl)c(Cl)c1)C(C#N)=C(N)O2 (stereo not given)
Activity (Jurkat [1]): inactive
GI50 (HeLa): 18300 nM

COc1cc(C2C(C#N)=C(N)Oc3c2c(=O)n(C)c2ccccc32)cc(Br)c1OC(C)=O (stereo not given)
GI50 (HeLa): 180 nM
GI50 (MCF7): 25 nM

COc1cc(C2C(C#N)=C(N)Oc3c2c(=O)n(C)c2ccccc32)cc(Br)c1OC (stereo not given)
Activity (Jurkat [2]): 20%
Activity (Jurkat [3]): 28%
Activity (Jurkat [4]): Active
GI50 (HeLa): 14 nM
Activity (Bos taurus [5]): Active
GI50 (MCF7): 380 nM
Activity (Jurkat [6]): 49%
Activity (Jurkat [7]): Active

Cn1c(=O)c2c(c3ccccc31)OC(N)=C(C#N)C2c1cccc([N+](=O)[O-])c1 (stereo not given)
GI50 (HeLa): 320 nM
GI50 (MCF7): 1100 nM

COc1cc([C@@H]2c3cc4c(cc3[C@H](O)[C@H]3COC(=O)[C@H]23)OCO4)cc(OC)c1OC
Activity (Bos taurus [5]): Active

COc1cc(C2C(C#N)=C(N)Oc3c2c(=O)n(C)c2ccccc32)ccc1O (stereo not given)
GI50 (HeLa): 630 nM
GI50 (MCF7): 500 nM

Cc1ccc(C2C(C#N)=C(N)Oc3c2c(=O)n(C)c2ccccc32)o1 (stereo not given)
GI50 (HeLa): 3900 nM
GI50 (MCF7): 5100 nM

Cc1cc2c(c(=O)n1C)C(c1cccc([N+](=O)[O-])c1)C(C#N)=C(N)O2 (stereo not given)
GI50 (HeLa): 35000 nM

Cn1c(=O)c2c(c3ccccc31)OC(N)=C(C#N)C2c1cc(Br)c(O)c(Br)c1 (stereo not given)
GI50 (HeLa): 270 nM
GI50 (MCF7): 430 nM

Cc1cc2c(c(=O)n1C)C(c1cccc(Br)c1)C(C#N)=C(N)O2 (stereo not given)
Activity (Jurkat [1]): Active
GI50 (HeLa): 6500 nM

Cn1c(=O)c2c(c3ccccc31)OC(N)=C(C#N)C2c1ccco1 (stereo not given)
GI50 (HeLa): 22000 nM
GI50 (MCF7): 35000 nM

Cn1c(=O)c2c(c3ccccc31)OC(N)=C(C#N)C2c1c(Cl)cccc1Cl (stereo not given)
GI50 (HeLa): > 50000 nM
GI50 (MCF7): 36000 nM

Cc1cc2c(c(=O)n1C)C(c1ccc(N(C)C)c(Br)c1)C(C#N)=C(N)O2 (stereo not given)
Activity (Jurkat [1]): Active
GI50 (HeLa): 330 nM

COc1ccc(C2C(C#N)=C(N)Oc3c2c(=O)n(C)c2ccccc32)cc1O (stereo not given)
GI50 (HeLa): > 50000 nM
GI50 (MCF7): > 50000 nM

Cn1c(=O)c2c(c3ccccc31)OC(N)=C(C#N)C2c1ccccc1 (stereo not given)
GI50 (HeLa): 390 nM
GI50 (MCF7): 3380 nM

Cn1c(=O)c2c(c3ccccc31)OC(N)=C(C#N)C2c1cccc(Cl)c1 (stereo not given)
GI50 (HeLa): 150 nM
GI50 (MCF7): 2200 nM

COc1cc(C2C(C#N)=C(N)Oc3cc(C)n(C)c(=O)c32)cc(Br)c1O (stereo not given)
Activity (Jurkat [1]): Active
GI50 (HeLa): 2700 nM

Cn1c(=O)c2c(c3ccccc31)OC(N)=C(C#N)C2c1ccc(Cl)c(Cl)c1 (stereo not given)
GI50 (HeLa): 300 nM
GI50 (MCF7): 2500 nM

CCOc1c(Br)cc(C2C(C#N)=C(N)Oc3cc(C)n(C)c(=O)c32)cc1OC (stereo not given)
Activity (Jurkat [1]): Active
GI50 (HeLa): 1100 nM

Cc1cc2c(c(=O)o1)C(c1cccc(Br)c1)C(C#N)=C(N)O2 (stereo not given)
GI50 (HeLa): > 100000 nM

COc1ccc(CCn2c(C)cc3c(c2=O)C(c2cc(OC)c(OC)c(OC)c2)C(C#N)=C(N)O3)cc1OC (stereo not given)
Activity (Jurkat [1]): inactive
GI50 (HeLa): 22700 nM

Cn1c(=O)c2c(c3ccccc31)OC(N)=C(C#N)C2c1cc(Br)cc(Br)c1 (stereo not given)
GI50 (HeLa): 77 nM
GI50 (MCF7): 75 nM

Cn1c(=O)c2c(c3ccccc31)OC(N)=C(C#N)C2c1cccnc1 (stereo not given)
GI50 (HeLa): 2000 nM
GI50 (MCF7): > 50000 nM

COc1cc(C2C(C#N)=C(N)Oc3c2c(=O)n(C)c2ccccc32)cc([N+](=O)[O-])c1O (stereo not given)
GI50 (HeLa): 630 nM
GI50 (MCF7): 710 nM

COc1cc(C2C(C#N)=C(N)Oc3cc(C)n(C)c(=O)c32)cc(Br)c1OC(C)=O (stereo not given)
Activity (Jurkat [1]): Active
GI50 (HeLa): 3500 nM

COc1cc(C2C(C#N)=C(N)Oc3cc(C)n(C)c(=O)c32)cc(Br)c1OC (stereo not given)
Activity (Jurkat [1]): Active
GI50 (HeLa): 580 nM

Cn1c(=O)c2c(c3ccccc31)OC(N)=C(C#N)C2c1ccccc1[N+](=O)[O-] (stereo not given)
GI50 (HeLa): 5000 nM
GI50 (MCF7): 3500 nM

Cn1c(=O)c2c(c3ccccc31)OC(N)=C(C#N)C2c1cncc(Br)c1 (stereo not given)
GI50 (HeLa): 13 nM
GI50 (MCF7): 15 nM

COc1cc(C2C(C#N)=C(N)Oc3c2c(=O)n(C)c2ccccc32)cc(OC)c1OC (stereo not given)
GI50 (HeLa): 240 nM
GI50 (MCF7): 1000 nM

Cn1c(=O)c2c(c3ccccc31)OC(N)=C(C#N)C2c1cccc(Br)c1 (stereo not given)
GI50 (HeLa): 740 nM
GI50 (MCF7): 3 nM

COc1cc(C2C(C#N)=C(N)Oc3c2c(=O)n(C)c2ccccc32)cc(Br)c1O (stereo not given)
Activity (Jurkat [2]): 27%
Activity (Jurkat [8]): Active
Activity (Jurkat [3]): 22%
Activity (Jurkat [4]): Active
GI50 (HeLa): 47 nM
Activity (Bos taurus [5]): Active
GI50 (MCF7): 390 nM
Activity (Jurkat [6]): 47%
Activity (Jurkat [7]): Active
Activity (Jurkat [9]): tde

COc1ccc(C2C(C#N)=C(N)Oc3c2c(=O)n(C)c2ccccc32)cc1Br (stereo not given)
GI50 (HeLa): 410 nM
GI50 (MCF7): 500 nM

Cc1cc2c(c(=O)n1C)C(c1ccc(C(C)C)cc1)C(C#N)=C(N)O2 (stereo not given)
Activity (Jurkat [1]): inactive
GI50 (HeLa): > 100000 nM

Cc1cc2c(c(=O)n1C)C(c1ccc(F)c(Br)c1)C(C#N)=C(N)O2 (stereo not given)
Activity (Jurkat [1]): Active
GI50 (HeLa): 6400 nM

Cn1c(=O)c2c(c3ccccc31)OC(N)=C(C#N)C2c1ccc(F)c(Br)c1 (stereo not given)
GI50 (HeLa): 270 nM
GI50 (MCF7): 810 nM

COc1cc(C2C(C#N)=C(N)Oc3cc(C)n(C)c(=O)c32)cc(OC)c1OC (stereo not given)
GI50 (HeLa): 43300 nM

Cn1c(=O)c2c(c3ccccc31)OC(N)=C(C#N)C2c1cccc(F)c1 (stereo not given)
GI50 (HeLa): 300 nM
GI50 (MCF7): 1000 nM

Cn1c(=O)c2c(c3ccccc31)OC(N)=C(C#N)C2c1cccc(Cl)c1Cl (stereo not given)
GI50 (HeLa): 1800 nM
GI50 (MCF7): > 50000 nM

CC(=O)O[C@H]1C(=O)[C@@]2(C)[C@H]([C@H](OC(=O)c3ccccc3)[C@]3(O)C[C@H](OC(=O)[C@H](O)[C@@H](NC(=O)c4ccccc4)c4ccccc4)C(C)=C1C3(C)C)[C@]1(OC(C)=O)CO[C@@H]1C[C@@H]2O
Activity (Bos taurus [10]): Active
Activity (Jurkat [11]): Active

Cn1c(=O)c2c(c3ccccc31)OC(N)=C(C#N)C2c1ccncc1 (stereo not given)
GI50 (HeLa): > 50000 nM
GI50 (MCF7): 32000 nM
